The subject of one data set is MOLT-4 cells. Nature of the data set: Xenotransplantation in zebrafish embryos. It is filed as in vivo. The following applies: 500 nM, 48 h. An outline of the steps:
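Wild-type TE zebrafish embryos at 32 hpf each received ~1 nL (~200) CFDA SE-labeled MOLT-4 cells into the perivitelline space, then 1 h at 28 °C. Well-engrafted embryos were treated with test compound (500 nM) or DMSO for 48 h at 35 °C, with development monitored. Embryos were dissociated through a 40 μm strainer and labeled cells quantified by flow cytometry. Fold change was taken against the DMSO-group mean.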

A further data set deals with Hsp70, Hsp40, and Hsp27. The data set is described as follows: Immunoblot of heat shock response proteins in K562 cells. As to conditions: 48 h, cytotoxic concentration. The class given is cell-based, human.
Data set [1] in a line: Aqueous thermodynamic solubility. The class given is physicochemical. As to conditions: phosphate-buffered saline, pH 7.4.
The target in data set [2] is recombinant Hsp90α CTD protein (Homo sapiens, UniProt P07900). Nature of the data set: Cell-free thermal shift assay. The following applies: 100 µM. The class given is binding. An outline of the steps: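 Recombinant human Hsp90α CTD (residues 563–732, 5 μM) was mixed with test compound in 1× PBS, pH 7.5, and incubated for 2 h. SYPRO orange (6×) was added and samples were heated with increasing temperature up to 95 °C. Tm was compared with the DMSO vehicle control.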
Sequence of recombinant Hsp90α CTD protein (P07900 563-732): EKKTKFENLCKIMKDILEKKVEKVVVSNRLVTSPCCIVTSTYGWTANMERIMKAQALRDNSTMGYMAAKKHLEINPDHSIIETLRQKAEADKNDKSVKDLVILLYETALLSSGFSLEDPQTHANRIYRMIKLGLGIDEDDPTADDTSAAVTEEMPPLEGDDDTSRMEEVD

Structures are written as SMILES. Values after ≈ are worked out from the molar mass of the structure shown.

Consider `CCNC(=O)c1noc(-c2cc(C(C)C)c(O)cc2O)c1-c1ccc(CN2CCOCC2)cc1` [AUY922], for which the “toxicity on the development of xenotransplanted embryos” value in the data set on MOLT-4 cells is on record as “No toxicity”. For the same compound, the “number of transplanted MOLT4 cells vs DMSO-treated group” value in the data set on MOLT-4 cells (flow cytometry) is recorded as “significantly reduced”. The “induction of heat shock response (expression of Hsp70, Hsp40, Hsp27)” value in the data set on Hsp70, Hsp40, and Hsp27 is given as “led to HSR induction”.

One may read the solubility (thermodynamic) as solubility found after equilibrating the solid with the medium. The compound `Cc1nccn1CC1CCc2c(c3ccccc3n2C)C1=O` (centres unmarked) [Ondansetron] gave a thermodynamic solubility in data set [1] of 95 µM (≈ 27.9 µg/mL).

Turning to `CO[C@H]1[C@H](OC(=O)c2ccc(C)[nH]2)[C@H](O)[C@@H](Oc2ccc3c(O)c(NC(=O)c4c[nH]c(C(=O)Nc5c(O)c6ccc(O[C@H]7OC(C)(C)[C@@H](OC)[C@H](OC(=O)c8ccc(C)[nH]8)[C@@H]7O)c(C)c6oc5=O)c4C)c(=O)oc3c2C)OC1(C)C` [coumermycin A1], in data set [2], the “effect on thermal stability of Hsp90α CTD protein” value is “stabilized”.

For the origin of these results see publication PMC9136973 (ACS Central Science, 2022).
